Data as given in ChEMBL document CHEMBL4422648, “Synthesis, biological evaluation and mode of action studies of novel amidinourea inhibitors of hepatitis C virus (HCV)” (Bioorg Med Chem Lett, 2019).
Activity calls are given as the source filed them. The calls are words filed in the database; no cut-off is given here.

Tests used:
Hepatitis C virus [1] = test: Antiviral activity against HCV pseudo-particle infected in human HuH7 cells assessed as inhibition of HCV pseudo particles entry at 10 uM preincubated for 1 hr followed by viral infection and measured after 72 hrs by bright-glo luciferase reporter gene assay; format: functional, organism-based; conditions: Hepacivirus hominis
How it was run: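 Huh7 cells were pretreated with 10 µM compound for 1 h. They were then infected with HCV pseudo-particles for 3 h in the compound's presence. Entry was detected 72 h post infection; bafilomycin served as the positive control.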

Huh-7 = test: Cytotoxicity against human HuH7 cells at 10 uM after 24 hrs by WST-1 assay; format: cell-based; conditions: huh-7, 24 h
How it was run: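 Huh7 cells were incubated 24 h with 10 µM of each compound before cell viability was assessed.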

Hepatitis C virus [2] = test: Antiviral activity against HCV sub-genomic replicon infected in human Huh7 cells at 10 uM added immediately with viral infection and measured after 24 hrs by bright-glo luciferase reporter gene assay relative to control; format: functional
How it was run: (§1)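 Huh7 cells were electroporated with HCV subgenomic replicon RNA. Compound at 10 µM was added either immediately at seeding or after 24 h to let replication establish. Luciferase was measured after 24 h of treatment.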

Hepatitis C virus [3] = test: Antiviral activity against HCV sub-genomic replicon infected in human Huh7 cells at 10 uM added 24 hrs after viral infection and measured after 24 hrs by bright-glo luciferase reporter gene assay relative to control; format: functional, Hepacivirus hominis; how it was run: as §1
[4] = test system: Internal ribosome entry site (IRES); test: Inhibition of HCV IRES transfected in human Huh7 cells assessed as inhibition of IRES-mediated translation after 24 hrs by dual luciferase reporter gene assay relative to control; format: cell-based; conditions: Hepacivirus hominis; dose or concentration not given here
How it was run: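 Huh7 cells were co-transfected with a plasmid for firefly luciferase driven by the HCV IRES and a plasmid for Renilla luciferase under the TK promoter, used to normalise transfection efficiency. Cells were exposed to compound for 24 h, then assayed by dual luciferase.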

Hepatitis C virus [5] = test: Antiviral activity against HCV replication defective replicon infected in human Huh7 cells after 2 to 8 hrs by bright-glo luciferase reporter gene assay; format: functional, organism-based; conditions: Hepacivirus hominis
How it was run: (§2)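 Time course: Huh7 cells were transfected with HCV replicon RNA (wild-type subgenomic or replication-defective GND) and seeded in the presence of compound. Replication/translation signal was read at 2, 4, 8 and 24 h post transfection and compared with untreated cells at each time point.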

Hepatitis C virus [6] = test: Antiviral activity against HCV replicon infected in human Huh7 cells assessed as reduction in NS5A level after 8 to 24 hrs by Western blot analysis; format: functional, organism-based; conditions: Hepacivirus hominis
How it was run: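 After transfection with HCV replicon RNA, Huh7 cells were treated immediately for 8 or 24 h. Lysates were probed by western blot for NS5A and for unprocessed polyprotein.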

Hepatitis C virus [7] = test: Antiviral activity against HCV JFH-1 infected in human Huh7-J20 cells after 72 hrs by SEAP based assay; format: functional, organism-based, Hepacivirus hominis; conditions: JFH-1, Huh7-J20, 72 h
How it was run: (§3)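 HCVcc (JFH-1 clone) inoculated onto Huh7-J20 cells for 3 h. Infected cells were then exposed for 72 h to a dose range starting at 30 µM with 1:3 serial dilutions. Viral replication was read after harvest, and cell viability was measured in parallel.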

Hepatitis C virus [8] = test: Antiviral activity against HCV sub-genomic replicon infected in human Huh7 cells after 2 to 24 hrs by bright-glo luciferase reporter gene assay; format: functional, organism-based; conditions: Hepacivirus hominis; how it was run: as §2
Hepatitis C virus [9] = test: Antiviral activity against HCV replicon infected in human Huh7-J17 cells after 24 hrs by bright-glo luciferase reporter gene assay relative to control; format: functional, Hepacivirus hominis
[10] = Cytotoxicity against human Huh7-J20 cells infected with HCV sub-genomic replicon assessed as reduction in cell viability up to 30 uM after 24 hrs by WST-1 assay; format: cell-based
How it was run: (§4)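 Subgenomic replicon RNA was electroporated into cells, which were exposed for 24 h to a dose range from 30 µM in 1:3 dilutions. Replication was read by luciferase, with cell viability measured alongside.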

Hepatitis C virus [11] = test: Antiviral activity against HCV sub-genomic replicon infected in human Huh7-J20 cells after 24 hrs by bright-glo luciferase reporter gene assay; format: functional, organism-based; how it was run: as §4
[12] = Cytotoxicity against human Huh7-J20 cells infected with HCV JFH-1 after 72 hrs by WST-1 assay; format: cell-based; how it was run: as §3
Hepatitis C virus [13] = test: Antiviral activity against HCV replicon infected in human Huh7 cells after 8 to 24 hrs by Western blot analysis; conditions: Hepacivirus hominis

| Structure (SMILES) | Activity (Hepatitis C virus [1]) | Activity (Huh-7) | Activity (Hepatitis C virus [2]; Hepacivirus hominis) | further results |
| --- | --- | --- | --- | --- |
| C=CCNC(=N)NCCCCCCCCNC(=N)NCC=C | inactive | Non-Toxic | inactive |  |
| CO/C1=C\C(C)=C\[C@@H](C)[C@@H](O)[C@@H](C)C/C(C)=C/C=C/[C@H](OC)[C@@H]([C@@H](C)[C@@H](O)[C@H](C)[C@@]2(O)C[C@@H](O)[C@H](C)[C@@H](C(C)C)O2)OC1=O | Active |  |  |  |
| C=CCNC(=O)NC(=N)NCCCNCCCCNCCCNC(=N)NC(=O)NCC=C | inactive | Non-Toxic |  | Activity (Hepatitis C virus [3]): 45%; inhibition [4]: 40%; Activity (Hepatitis C virus [5]): Active; Activity (Hepatitis C virus [6]): Active; IC50 (Hepatitis C virus [7]): 12.3 µM; Activity (Hepatitis C virus [8]): Active; Activity (Hepatitis C virus [9]): 45%; Activity [10]: Non-Toxic; Activity (Hepatitis C virus [2]): 90%; Activity (Hepatitis C virus [11]; Hepacivirus hominis): Dose-dependent effect; IC50 (Hepatitis C virus [11]; Huh7-J20, 24 h): 2.65 µM; CC50 at 72 h [12]: 81.1 µM; Activity (Hepatitis C virus [13]): Active |
| C=CCNC(=O)NC(=N)NCCCCNCCCNC(=N)NC(=O)NCC=C | inactive | Non-Toxic | inactive |  |
| C#CCNC(=N)NCCCCCCNCCCCCCNC(=N)NCC#C | inactive | Non-Toxic | inactive |  |
| C=CCNC(=O)NC(=N)NCCCCN | inactive | Non-Toxic | inactive |  |
| C=CCNC(=O)NC(=N)NCCCN(C)CCCCN(C)CCCNC(=N)NC(=O)NCC=C | inactive | Non-Toxic | inactive |  |
| C=CCNC(=O)NC(=N)NCCCCNC(=N)NC(=O)NCC=C | inactive | Non-Toxic | inactive |  |
| C=CCNC(=N)NCCCCCCNCCCCCCNC(=N)NCC=C | inactive | Non-Toxic | inactive |  |
| N=C(NCCCCCCCCNC(=N)NCc1ccccc1)NCc1ccccc1 | inactive | Non-Toxic | inactive |  |
| C=CCNC(=O)NC(=N)NCCCCNC(=O)c1ccccc1 | inactive | Non-Toxic | inactive |  |
